proCasp3 act: activators of human procaspase-3; AID 463141; recombinant procaspase-3 D3A, Ac-DEVD-pNA absorbance 405 nm; activation, % at 8.5 µM; P42574; 330,000 tested, 0.11% active;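 active means activation above the mean of all tested compounds plus 3 SD, cut at about 21% in these data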;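 further: 0% = DMSO alone and 100% = DMSO wells spiked with extra 5 µM PC-3 D3A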
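System: Procaspase-3 D3A mutant. Medium: Zinc-free 300 mM NaCl, 50 mM HEPES, 0.01% Triton X-100. Schedule: 1 h preincubation plus 2 h reaction at 25 °C. Measured by: 405 nm absorbance of p-nitroaniline, reads at 0 and 120 min. Read-out: percent activation relative to control range.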
proCasp7 act: counter-screen for procaspase-3 activators: activators of human procaspase-7; recombinant procaspase-7, Ac-DEVD-pNA absorbance 405 nm; D23A/D198A/D206A triple mutant, cannot self-cleave; scale: DMSO 0, 5 µM enzyme 100; activation, % at 8.5 µM; 330,000 tested, 0.093% active; AID 463210;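 active means percent activation above the screen-wide mean plus 3 SD, cut at about 25% in these data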
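System: Uncleavable procaspase-7 mutant enzyme; Amount: 2 µM procaspase-7 mutant as dispensed; Schedule: 1 h compound preincubation, 2 h substrate cleavage, 25 °C; Measured by: 405 nm absorbance of p-nitroaniline; Evaluation: percent activation from buffer-corrected 0–120 min absorbance change; Control set: low DMSO alone, high DMSO plus 5 µM PC-7.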
PLCg1 inh: blocks human PLC-gamma1 enzyme activity; purified PLC-gamma1, fluorogenic substrate, fluorescence; 370,000 tested, 0.84% active; AID 720700; inhibition, % at 12.2 µM; in the data active means inhibition above about 9.5%
PLC-beta3 inh: blocks human PLC-beta3 enzyme activity; Purified PLC-beta3, fluorogenic substrate, fluorescence; inhibition, % at 12.2 µM; 370,000 tested, 0.18% active; in the data active means inhibition above about 11%;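 further: 0% = median of compound wells on plate and 100% = full blocker control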
sPLA2-III inh: Inhibits HGIII-sPLA2 liposome hydrolysis, primary screen | QFRET BODIPY PC-A2 liposome hydrolysis, fluorescence | inhibition, % at 12.2 µM | 370,000 tested, 0.56% active | AID 743126;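 active means inhibition above mean plus 3 SD of compounds lying within the high and low control bounds, cut at about 19% in these data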;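 further: 0% = median of test compound wells and 100% = no enzyme DMSO wells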
PC3 D3A act: counter-screen: procaspase-3 (human) activation; 290 tested, under 10 active; recombinant PC-3 D3A, Ac-DEVD-pNA absorbance 405 nm; aspartates 9, 28, 175 changed to alanine; 100% = enzyme control; activation, % at 8.5 µM; shares compounds with proCasp7 act; AID 493114;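 active means mean percent activation across triplicates above a set limit taken from the earlier primary procaspase-3 screen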;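 further: 0% = DMSO wells and 100% = DMSO wells with 5 µM added PC-3 D3A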
PC7 dual conf: activates human procaspase-7, confirming dual procaspase activators. shares compounds with proCasp7 act. recombinant procaspase-7, Ac-DEVD-pNA absorbance 405 nm; D23A/D198A/D206A mutant that cannot self-cleave. activation, % at 8.5 µM. 290 tested, under 10 active. AID 493115;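 active means mean activation above a set limit carried over from the earlier primary screen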;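 further: 0% = DMSO only and 100% = DMSO with added 5 µM PC-7 enzyme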
An asterisk follows results filed as active; i = inactive; · = no result shown. Most compounds without a hit are left out; they make up all but 1.6% or so of the library.

SMILES | proCasp3 act | proCasp7 act | PLCg1 inh | PLC-beta3 inh | sPLA2-III inh | PC3 D3A act | PC7 dual conf
NC(=O)c1nsc(C(=O)N(c2ccccc2F)C(C(=O)NCc2ccccc2)c2ccc(O)cc2)c1N (stereo unspecified) | 18 | 34* | -221 | -342 | -36 | -28 | -36
O=C(Nc1cccc(Oc2ccccc2)c1)c1ccc(-n2cncn2)c2ccoc12 | · | · | 1 | -2 | -1 | · | ·
COc1ccc(CCNC(=O)C2=CCN(S(=O)(=O)c3ccc(F)cc3)CC2)cc1OC | -7 | -10 | 0 | -8 | 3 | · | ·
Cc1cc(C)cc(NC(=O)CSc2nc3ccccc3nc2N2CCCC2)c1 | 7 | 39* | -25 | -31 | -5 | -29 | -34
Cc1cc(N/N=C/c2ccc(N(C)C)cc2)nc(NCc2ccccc2)n1 | 57* | 32* | -186 | -255 | 3 | -28 | -27
Cc1ccc(NC(=O)CN(C)C(=O)COC(=O)/C=C/c2cccs2)cc1 | 11 | 7 | -1 | -7 | -3 | · | ·
O=C(CCl)Nc1cccc(S(=O)(=O)N2CCCCCC2)c1 | -18 | -8 | 2 | 5 | 4 | · | ·
CCN1CCn2c3c(c4cc(Cl)ccc42)CCCC31 (stereo unspecified) | -2 | -8 | -107 | -115 | 12 | · | ·
O=c1oc2cc(O)ccc2c2oc3cc(O)ccc3c12 | -1 | 26* | i | i | -7 | -28 | -36
CN1CCC(=O)N([C@H](CO)c2ccccc2)CC1 | 3 | 2 | 5 | 6 | 13 | · | ·
Cc1c(CC(=O)N2CCN(C(=O)C3COc4ccccc4O3)CC2)c(=O)oc2cc(O)ccc12 (stereo unspecified) | 24* | 30* | i | i | -12 | -28 | -34
Cc1cc(C(=O)NC(CC(C)C)C(=O)O)cc(C)c1[N+](=O)[O-] (stereo unspecified) | 10 | 26* | 2 | 2 | -4 | 3 | 1
CC(=O)Nc1ccc(C2CC(c3ccc(Cl)cc3)=NN2c2ccccc2)cc1 (stereo unspecified) | 163* | 136* | i | i | 2 | -28 | -34
Cc1ccc2nc(NCc3ccccc3)c(C#N)cc2c1 | 9 | 52* | -18 | -32 | -1 | -30 | -35
c1ccc(N2CC3CCc4ccccc4C3=N2)cc1 (stereo unspecified) | 39* | 72* | i | i | -2 | -30 | -35
O=C(O)CCC(=O)c1ccc(-c2ccccc2)cc1 | 0 | -2 | -3 | -1 | 7 | · | ·
CCOc1ccc2nc(-c3cc(NC(C)=O)ccc3O)sc2c1 | 5 | 31* | -129 | -169 | 5 | 2 | -1
O=C(Nc1nccs1)c1cc2c(s1)-c1ccccc1OC2 | 30* | 28* | -247 | -329 | -7 | -29 | -35
CC(Oc1ccccc1)C(=O)N1CCN(c2ccc(N3CCOCC3)nn2)CC1 (stereo unspecified) | -3 | 1 | -475 | i | -1 | · | ·
COc1ccccc1NC(=O)c1cnc(Nc2ccccc2OC)c2ccccc12 | 17 | 31* | -290 | -283 | 4 | -30 | -35
Cn1[nH]c(=O)c2ccccc2c1=O | 2 | 18 | -11 | -13 | 3 | · | ·
CCOC(=O)C1=C(C)NC(=O)NC1c1ccc(N2CCC(c3ccccc3)=N2)cc1 (stereo unspecified) | 31* | 72* | -463 | i | -3 | -30 | -36
COc1ccc(NC(=S)N2CCN(c3ccccc3)CC2)c(OC)c1 | -12 | -9 | 0 | 1 | 7 | · | ·
Nc1c(C(=O)Nc2ccccc2F)sc2nc(-c3cccnc3)ccc12 | -37 | -34 | i | i | -13 | · | ·

Screens from PubChem BioAssay.
